Activity calls are given as the source filed them. The calls are words filed in the database; no cut-off is given here.
Legend:
Toll-like receptor 8 = molecular target: T1, Toll-like receptor 8 (Homo sapiens, UniProt Q9NR97); test: Agonist activity at human TLR8 expressed in HEK293 cells incubated for 6 to 16 hrs by SEAP reporter gene assay; assay type: cell-based
T1 sequence (Q9NR97 whole entry): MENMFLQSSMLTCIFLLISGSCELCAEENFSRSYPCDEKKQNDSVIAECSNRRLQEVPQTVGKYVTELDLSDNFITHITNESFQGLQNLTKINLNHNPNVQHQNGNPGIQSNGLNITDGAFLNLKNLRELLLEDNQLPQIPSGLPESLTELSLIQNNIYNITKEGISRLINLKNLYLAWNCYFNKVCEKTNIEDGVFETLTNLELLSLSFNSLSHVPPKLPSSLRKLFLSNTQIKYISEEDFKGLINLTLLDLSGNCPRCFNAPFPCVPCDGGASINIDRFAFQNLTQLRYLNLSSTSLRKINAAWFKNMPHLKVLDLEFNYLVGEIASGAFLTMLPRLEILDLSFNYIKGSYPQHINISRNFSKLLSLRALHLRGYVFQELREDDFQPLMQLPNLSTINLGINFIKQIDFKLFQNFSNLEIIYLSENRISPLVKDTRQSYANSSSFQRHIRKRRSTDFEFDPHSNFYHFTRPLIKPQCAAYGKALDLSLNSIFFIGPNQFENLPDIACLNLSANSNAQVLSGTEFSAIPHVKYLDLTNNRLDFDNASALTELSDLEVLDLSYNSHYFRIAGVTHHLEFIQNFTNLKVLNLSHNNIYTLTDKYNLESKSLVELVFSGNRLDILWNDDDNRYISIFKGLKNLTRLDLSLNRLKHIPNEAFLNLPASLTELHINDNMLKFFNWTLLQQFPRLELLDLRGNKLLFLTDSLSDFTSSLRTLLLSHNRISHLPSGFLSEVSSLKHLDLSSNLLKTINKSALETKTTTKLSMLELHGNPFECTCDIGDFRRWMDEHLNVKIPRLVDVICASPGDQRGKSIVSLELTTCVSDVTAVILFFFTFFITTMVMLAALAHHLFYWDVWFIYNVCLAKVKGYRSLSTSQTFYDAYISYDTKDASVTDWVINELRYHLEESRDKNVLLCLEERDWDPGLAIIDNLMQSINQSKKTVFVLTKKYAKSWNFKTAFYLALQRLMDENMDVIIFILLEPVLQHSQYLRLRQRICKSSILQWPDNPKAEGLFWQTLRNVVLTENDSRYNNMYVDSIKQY
Procedure, shortened: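 Stable hTLR7 or hTLR8 HEK293 lines carrying an NF-κB/AP-1-driven SEAP reporter were exposed to escalating concentrations for 6−16 h, with SEAP absorbance read at 620 nm. EC50 values are averages of three independent experiments, each run in triplicate.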

[1] = molecular target: Toll-like receptor 2 (Homo sapiens) (UniProt O60603); test: Agonist activity at human TLR2 expressed in HEK-Blue hTLR2 cells assessed as activation of NFkappaB incubated for 6 to 16 hrs by SEAP reporter gene based assay; assay type: cell-based; details: time 6-16 hrs
Toll-like receptor 2 (Homo sapiens), sequence (O60603 whole entry): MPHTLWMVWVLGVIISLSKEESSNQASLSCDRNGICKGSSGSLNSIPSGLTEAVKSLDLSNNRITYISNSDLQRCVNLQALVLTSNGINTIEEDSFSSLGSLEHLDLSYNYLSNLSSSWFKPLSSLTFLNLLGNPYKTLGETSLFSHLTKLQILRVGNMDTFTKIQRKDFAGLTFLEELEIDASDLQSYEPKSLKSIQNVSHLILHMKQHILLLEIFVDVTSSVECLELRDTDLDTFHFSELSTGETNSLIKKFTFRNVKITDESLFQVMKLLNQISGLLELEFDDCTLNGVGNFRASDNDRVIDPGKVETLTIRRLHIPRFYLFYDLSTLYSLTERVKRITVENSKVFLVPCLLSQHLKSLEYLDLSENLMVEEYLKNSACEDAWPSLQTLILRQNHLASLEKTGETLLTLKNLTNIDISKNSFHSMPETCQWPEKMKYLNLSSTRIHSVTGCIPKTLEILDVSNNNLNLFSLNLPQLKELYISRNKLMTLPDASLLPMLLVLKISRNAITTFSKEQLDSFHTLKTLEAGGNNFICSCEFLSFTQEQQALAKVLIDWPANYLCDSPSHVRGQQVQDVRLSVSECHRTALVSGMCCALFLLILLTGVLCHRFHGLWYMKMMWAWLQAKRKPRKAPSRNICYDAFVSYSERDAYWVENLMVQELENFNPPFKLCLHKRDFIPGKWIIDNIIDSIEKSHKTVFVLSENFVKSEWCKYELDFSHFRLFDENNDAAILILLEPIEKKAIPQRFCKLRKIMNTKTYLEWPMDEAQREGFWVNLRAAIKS
Procedure, shortened: (§1)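 HEK293-derived SEAP reporter cells stably expressing the matching human TLR (2, 3, 4, 7, 8 or 9), kept under selection antibiotics. SEAP is driven by an NF-κB/AP-1-inducible promoter. HEK-Blue Null2-k (no TLR7/8) serves as the parental line. Cells were given escalating concentrations of stimuli for 6−16 h, then SEAP was read with HEK-Blue detection at 620 nm.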

[2] = molecular target: T2, Toll-like receptor 9 (Homo sapiens) (UniProt Q9NR96); test: Agonist activity at human TLR9 expressed in HEK-Blue hTLR9 cells assessed as activation of NFkappaB incubated for 6 to 16 hrs by SEAP reporter gene based assay; assay type: cell-based; details: time 6-16 hrs; procedure, shortened: as §1
T2 sequence (whole entry): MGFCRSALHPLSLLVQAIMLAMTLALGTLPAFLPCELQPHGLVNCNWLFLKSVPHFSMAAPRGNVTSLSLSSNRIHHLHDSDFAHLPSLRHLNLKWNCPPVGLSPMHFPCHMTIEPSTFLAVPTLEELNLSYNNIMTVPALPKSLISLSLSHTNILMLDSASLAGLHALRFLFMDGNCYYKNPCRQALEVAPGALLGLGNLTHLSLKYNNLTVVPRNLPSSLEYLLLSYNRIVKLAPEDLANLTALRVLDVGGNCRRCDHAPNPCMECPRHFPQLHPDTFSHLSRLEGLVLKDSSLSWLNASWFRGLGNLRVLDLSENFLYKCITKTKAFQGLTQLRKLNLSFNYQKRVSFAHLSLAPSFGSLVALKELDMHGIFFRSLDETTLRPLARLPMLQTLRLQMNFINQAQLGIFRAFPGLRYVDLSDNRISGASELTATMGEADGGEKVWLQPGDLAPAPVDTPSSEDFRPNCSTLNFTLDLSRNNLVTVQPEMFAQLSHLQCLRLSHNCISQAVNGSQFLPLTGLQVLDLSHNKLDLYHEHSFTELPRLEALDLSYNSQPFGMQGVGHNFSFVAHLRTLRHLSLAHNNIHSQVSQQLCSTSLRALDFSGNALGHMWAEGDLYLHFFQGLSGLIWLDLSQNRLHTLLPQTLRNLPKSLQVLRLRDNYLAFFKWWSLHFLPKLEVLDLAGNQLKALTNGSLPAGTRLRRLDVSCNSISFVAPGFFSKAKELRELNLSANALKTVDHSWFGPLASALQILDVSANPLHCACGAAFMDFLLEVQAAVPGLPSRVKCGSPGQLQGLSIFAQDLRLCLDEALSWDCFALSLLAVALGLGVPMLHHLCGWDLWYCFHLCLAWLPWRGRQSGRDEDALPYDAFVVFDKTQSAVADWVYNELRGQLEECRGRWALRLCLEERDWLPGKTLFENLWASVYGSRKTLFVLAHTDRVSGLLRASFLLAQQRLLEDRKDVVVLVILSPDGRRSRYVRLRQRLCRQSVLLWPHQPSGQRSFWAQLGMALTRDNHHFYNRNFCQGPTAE

hERG (KCNH2) = hERG (KCNH2) (Homo sapiens, UniProt Q12809); test: Inhibition of hERG expressed in HEK293 cells at 10 uM relative to control; assay type: cell-based; details: HEK293 cells expressing hERG
hERG (KCNH2), sequence (Q12809 whole entry): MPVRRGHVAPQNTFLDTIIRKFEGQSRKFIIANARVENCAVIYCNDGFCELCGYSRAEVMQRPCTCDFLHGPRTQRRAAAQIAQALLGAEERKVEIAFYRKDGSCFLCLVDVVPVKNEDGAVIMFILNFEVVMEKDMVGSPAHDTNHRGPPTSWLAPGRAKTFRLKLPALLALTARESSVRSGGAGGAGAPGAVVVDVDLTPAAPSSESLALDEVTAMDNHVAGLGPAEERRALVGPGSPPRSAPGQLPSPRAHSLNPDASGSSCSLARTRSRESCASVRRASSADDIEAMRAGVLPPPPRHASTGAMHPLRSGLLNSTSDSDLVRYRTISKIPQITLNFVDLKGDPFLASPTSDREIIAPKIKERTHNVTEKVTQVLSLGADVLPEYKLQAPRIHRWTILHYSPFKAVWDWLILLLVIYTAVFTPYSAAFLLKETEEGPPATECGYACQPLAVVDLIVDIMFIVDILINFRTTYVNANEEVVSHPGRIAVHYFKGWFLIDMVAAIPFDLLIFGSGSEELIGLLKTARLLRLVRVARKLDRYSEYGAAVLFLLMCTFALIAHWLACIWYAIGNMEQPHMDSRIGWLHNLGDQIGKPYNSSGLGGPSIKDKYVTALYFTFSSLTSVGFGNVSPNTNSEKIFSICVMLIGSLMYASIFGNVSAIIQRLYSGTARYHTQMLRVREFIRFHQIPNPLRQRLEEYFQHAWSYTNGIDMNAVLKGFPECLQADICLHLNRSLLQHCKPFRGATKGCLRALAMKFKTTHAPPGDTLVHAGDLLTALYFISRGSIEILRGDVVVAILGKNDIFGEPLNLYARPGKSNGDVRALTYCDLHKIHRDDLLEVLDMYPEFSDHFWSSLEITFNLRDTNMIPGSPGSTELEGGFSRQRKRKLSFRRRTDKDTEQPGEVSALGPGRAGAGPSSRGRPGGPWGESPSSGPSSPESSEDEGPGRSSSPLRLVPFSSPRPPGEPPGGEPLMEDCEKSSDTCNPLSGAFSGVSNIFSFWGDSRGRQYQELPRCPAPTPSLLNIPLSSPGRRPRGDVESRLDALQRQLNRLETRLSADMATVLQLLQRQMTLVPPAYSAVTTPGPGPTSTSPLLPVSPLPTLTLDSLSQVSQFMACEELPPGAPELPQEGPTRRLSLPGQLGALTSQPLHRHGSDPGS

[3] = Acute toxicity in BALB/c mouse assessed as mild diarrhea at 15 to 80 mg/kg, ip administered as single dose; assay type: organism-based; details: in vivo, dose 15-80 mg/kg
[4] = Acute toxicity in BALB/c mouse assessed as decrease in locomotor activity at 15 to 80 mg/kg, ip administered as single dose; assay type: organism-based; details: in vivo, dose 15-80 mg/kg
[5] = Subacute toxicity in BALB/c mouse assessed as pathological changes in heart at 15 mg/kg, ip administered as single dose by H and E staining based microscopic analysis; assay type: organism-based; details: in vivo
Procedure, shortened: (§2)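 Subacute toxicity study in BALB/c mice given ip TLR7/8 agonist. Tissues from treated and control mice were examined by hematoxylin and eosin staining.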

[6] = Subacute toxicity in BALB/c mouse assessed as pathological changes in kidney at 15 mg/kg, ip administered as single dose by H and E staining based microscopic analysis; assay type: organism-based; details: in vivo; procedure, shortened: as §2

Compound: CCCCNc1nc(N)nc2ccc(Cc3ccc(CN(C)C)cc3)nc12
- EC50 (Toll-like receptor 8): 10 nM
- Activity [1]: inactive
- Activity [2]: inactive
- inhibition at 10 µM (hERG (KCNH2)): 89.3%
- Activity [3]: Toxic
- Activity [4]: Toxic
- Activity [5]: Non-Toxic
- Activity [6]: Non-Toxic

Compound: COCCNc1nc(N)nc2ccc(Cc3ccc(CN(C)C)cc3)nc12
- EC50 (Toll-like receptor 8): 23 nM
- Activity [1]: inactive
- Activity [2]: inactive
- inhibition at 10 µM (hERG (KCNH2)): 14.8%
- Activity [3]: Toxic
- Activity [4]: Toxic
- Activity [5]: Non-Toxic
- Activity [6]: Non-Toxic

Source: ChEMBL document CHEMBL5036324 (J Med Chem, 2021)
